Three molecules from ChEMBL document CHEMBL1136005 (J Med Chem, 2002) can be followed below.

pIC50: −log10 of the molar value. A value given as a limit tells only on which side of the number the result lay.

Series [1] deals with T1, Dual specificity mitogen-activated protein kinase kinase 3 (Homo sapiens, UniProt P46734).
T1 sequence (P46734 whole entry): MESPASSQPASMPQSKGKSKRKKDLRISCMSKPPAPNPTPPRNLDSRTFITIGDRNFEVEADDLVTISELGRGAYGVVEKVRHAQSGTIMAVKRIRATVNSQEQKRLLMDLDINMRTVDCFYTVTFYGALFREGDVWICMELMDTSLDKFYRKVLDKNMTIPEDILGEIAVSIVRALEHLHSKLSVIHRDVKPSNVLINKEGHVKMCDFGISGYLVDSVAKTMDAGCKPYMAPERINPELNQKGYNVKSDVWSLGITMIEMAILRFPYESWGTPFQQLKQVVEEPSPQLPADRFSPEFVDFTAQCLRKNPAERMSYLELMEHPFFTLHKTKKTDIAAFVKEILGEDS
The experiment in a line: Inhibition of Mitogen activated protein kinase kinase 3. Summed up: (§1)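 Substrate phosphorylation measured in an in vitro assay with purified enzyme; IC50 values in µmol/L.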

Series [2] is described as follows: Plasma concentration was determined after 8 hr at a dose 30 mg/kg administered orally to rat-3. Type of series: ADME, organism-based. Details: dose 30 mg/kg, route oral. The settings on record: po. Put shortly:
(§2)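 Sprague-Dawley rats, n=2 per compound, dosed orally at 30 mg/kg. Plasma drug concentration measured 1 and 8 h after dosing.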

Series [3] concerns the target Mast/stem cell growth factor receptor Kit (Homo sapiens, UniProt P10721). The experiment in a line: Inhibition of Mast/stem cell growth factor receptor (c-kit) autophosphorylation.
The target in series [4] is Macrophage colony-stimulating factor 1 receptor (Homo sapiens, UniProt P07333). The experiment in a line: Inhibition of Colony stimulating factor 1 receptor (CSF-1R) autophosphorylation.
Macrophage colony-stimulating factor 1 receptor, sequence (P07333 whole entry): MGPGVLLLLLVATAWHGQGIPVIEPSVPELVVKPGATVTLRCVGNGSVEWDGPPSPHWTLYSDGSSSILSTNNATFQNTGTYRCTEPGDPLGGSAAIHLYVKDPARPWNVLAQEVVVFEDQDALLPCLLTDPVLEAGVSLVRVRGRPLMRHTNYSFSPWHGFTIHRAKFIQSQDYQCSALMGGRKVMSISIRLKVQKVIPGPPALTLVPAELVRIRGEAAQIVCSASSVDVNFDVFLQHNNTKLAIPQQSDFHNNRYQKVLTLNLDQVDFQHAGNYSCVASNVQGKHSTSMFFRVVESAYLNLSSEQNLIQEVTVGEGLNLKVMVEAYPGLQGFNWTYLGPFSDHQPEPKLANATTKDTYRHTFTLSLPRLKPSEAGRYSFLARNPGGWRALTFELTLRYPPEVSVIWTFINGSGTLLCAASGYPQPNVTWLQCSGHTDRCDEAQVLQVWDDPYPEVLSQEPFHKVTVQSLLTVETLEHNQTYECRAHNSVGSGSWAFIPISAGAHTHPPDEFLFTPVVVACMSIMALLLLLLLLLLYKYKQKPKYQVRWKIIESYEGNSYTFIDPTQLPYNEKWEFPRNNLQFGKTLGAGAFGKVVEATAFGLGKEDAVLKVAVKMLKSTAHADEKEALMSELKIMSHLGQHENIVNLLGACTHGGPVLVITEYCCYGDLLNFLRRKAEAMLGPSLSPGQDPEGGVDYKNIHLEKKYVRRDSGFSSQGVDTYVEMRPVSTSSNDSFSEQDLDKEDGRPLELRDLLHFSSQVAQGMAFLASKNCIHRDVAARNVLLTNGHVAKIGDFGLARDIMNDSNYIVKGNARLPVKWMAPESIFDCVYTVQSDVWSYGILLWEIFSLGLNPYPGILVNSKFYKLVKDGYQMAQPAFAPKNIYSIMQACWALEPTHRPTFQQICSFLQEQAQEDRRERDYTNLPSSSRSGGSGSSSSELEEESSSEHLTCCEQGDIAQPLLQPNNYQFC
Series [5] concerns the target Mitogen-activated protein kinase 8 (Homo sapiens, UniProt P45983). The experiment in a line: Inhibition of c-Jun N-terminal kinase (Jnk). Put shortly: as §1
Series [6] is described as follows: Plasma concentration was determined after 1 hr at a dose 30 mg/kg administered orally to rat-4. Type of series: ADME, organism-based. On the set-up: dose 30 mg/kg, route oral. The settings on record: po. Summed up: as §2
Series [7] concerns the target T2, Receptor-type tyrosine-protein kinase FLT3 (Homo sapiens, UniProt P36888).
T2 sequence (P36888 whole entry): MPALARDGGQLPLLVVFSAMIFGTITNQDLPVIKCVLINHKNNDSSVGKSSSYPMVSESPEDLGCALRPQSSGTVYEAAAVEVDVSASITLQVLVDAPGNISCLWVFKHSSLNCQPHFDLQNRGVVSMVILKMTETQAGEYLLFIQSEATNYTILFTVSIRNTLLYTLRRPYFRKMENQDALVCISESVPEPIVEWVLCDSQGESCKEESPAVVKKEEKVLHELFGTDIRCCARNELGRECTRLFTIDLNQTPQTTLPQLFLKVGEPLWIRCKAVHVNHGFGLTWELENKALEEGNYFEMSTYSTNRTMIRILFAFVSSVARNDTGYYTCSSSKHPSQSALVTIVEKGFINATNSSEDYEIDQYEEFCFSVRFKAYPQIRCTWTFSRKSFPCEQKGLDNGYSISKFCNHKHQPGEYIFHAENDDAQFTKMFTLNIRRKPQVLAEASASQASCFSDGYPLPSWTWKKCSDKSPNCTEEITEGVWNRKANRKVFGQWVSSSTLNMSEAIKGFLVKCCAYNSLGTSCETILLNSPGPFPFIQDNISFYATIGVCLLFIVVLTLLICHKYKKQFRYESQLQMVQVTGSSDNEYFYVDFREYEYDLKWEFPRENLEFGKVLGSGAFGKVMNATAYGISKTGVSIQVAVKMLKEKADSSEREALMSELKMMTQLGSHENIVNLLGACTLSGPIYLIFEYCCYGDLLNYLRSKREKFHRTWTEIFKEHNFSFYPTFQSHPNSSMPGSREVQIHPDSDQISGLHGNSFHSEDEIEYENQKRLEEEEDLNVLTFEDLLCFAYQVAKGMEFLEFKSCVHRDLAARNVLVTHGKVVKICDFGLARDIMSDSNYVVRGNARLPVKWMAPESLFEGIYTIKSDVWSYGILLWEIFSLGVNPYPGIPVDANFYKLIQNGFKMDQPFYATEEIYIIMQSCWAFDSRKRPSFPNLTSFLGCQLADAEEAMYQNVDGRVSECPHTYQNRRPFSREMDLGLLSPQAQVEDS
The experiment in a line: Inhibition of Flt3 autophosphorylation.

For series [8], the target named is Proto-oncogene tyrosine-protein kinase Src (Homo sapiens, UniProt P12931). The experiment in a line: Inhibition of Src protein tyrosine kinase. Summed up: as §1
Proto-oncogene tyrosine-protein kinase Src, sequence (P12931 2-536 limits assumed): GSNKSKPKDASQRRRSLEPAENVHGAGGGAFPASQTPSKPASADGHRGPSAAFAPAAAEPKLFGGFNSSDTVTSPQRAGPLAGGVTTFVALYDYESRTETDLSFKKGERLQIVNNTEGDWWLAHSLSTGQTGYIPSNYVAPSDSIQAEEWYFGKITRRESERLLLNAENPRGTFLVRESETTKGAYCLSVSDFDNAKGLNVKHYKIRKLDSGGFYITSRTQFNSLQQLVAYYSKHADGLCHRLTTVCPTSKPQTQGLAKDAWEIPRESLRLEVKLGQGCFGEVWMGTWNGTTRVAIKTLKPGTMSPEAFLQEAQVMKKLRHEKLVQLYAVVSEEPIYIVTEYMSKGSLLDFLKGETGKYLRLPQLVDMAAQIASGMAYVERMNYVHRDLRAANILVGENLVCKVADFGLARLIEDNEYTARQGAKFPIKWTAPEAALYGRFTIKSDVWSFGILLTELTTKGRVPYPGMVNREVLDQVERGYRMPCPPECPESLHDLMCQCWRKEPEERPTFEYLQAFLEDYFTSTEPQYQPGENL
The target in series [9] is T3, Dual specificity mitogen-activated protein kinase kinase 6 (Homo sapiens, UniProt P52564).
T3 sequence (P52564 whole entry): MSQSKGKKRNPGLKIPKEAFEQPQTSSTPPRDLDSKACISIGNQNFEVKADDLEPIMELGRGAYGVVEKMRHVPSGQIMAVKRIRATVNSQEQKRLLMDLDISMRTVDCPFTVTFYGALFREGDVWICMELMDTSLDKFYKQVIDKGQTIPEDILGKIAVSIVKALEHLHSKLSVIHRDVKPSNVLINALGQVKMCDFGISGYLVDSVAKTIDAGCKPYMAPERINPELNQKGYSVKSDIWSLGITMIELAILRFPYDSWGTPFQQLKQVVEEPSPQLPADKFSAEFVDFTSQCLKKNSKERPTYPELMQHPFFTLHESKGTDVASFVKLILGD
The experiment in a line: Inhibition of Mitogen activated protein kinase kinase 6. Put shortly: as §1

For series [10], the target named is MAP kinase p38 (Homo sapiens, UniProt O15264+Q15759+Q16539+P53778). The experiment in a line: Inhibition of Mitogen-activated protein kinase p38. Type of series: protein assay. Summed up: as §1
Series [11] addresses Dual specificity mitogen-activated protein kinase kinase 1 (Homo sapiens, UniProt Q02750). The experiment in a line: Inhibition of Mitogen activated protein kinase kinase 1. Put shortly:
as §1

For series [12], the target named is Fibroblast growth factor receptor (Homo sapiens, UniProt P22607+P11362+P22455+P21802). The experiment in a line: Inhibition of Fibroblast growth factor receptor autophosphorylation. It is filed as protein assay.
Series [13] is described as follows: Plasma concentration was determined after 1 hr at a dose 30 mg/kg administered orally to rat-3. Type of series: ADME, organism-based. Details: dose 30 mg/kg, route oral. The settings on record: po. Summed up: as §2
The target in series [14] is Platelet-derived growth factor receptor alpha (Homo sapiens, UniProt P16234). The experiment in a line: Inhibition of PDGF receptor alpha autophosphorylation.
Platelet-derived growth factor receptor alpha, sequence (P16234 whole entry): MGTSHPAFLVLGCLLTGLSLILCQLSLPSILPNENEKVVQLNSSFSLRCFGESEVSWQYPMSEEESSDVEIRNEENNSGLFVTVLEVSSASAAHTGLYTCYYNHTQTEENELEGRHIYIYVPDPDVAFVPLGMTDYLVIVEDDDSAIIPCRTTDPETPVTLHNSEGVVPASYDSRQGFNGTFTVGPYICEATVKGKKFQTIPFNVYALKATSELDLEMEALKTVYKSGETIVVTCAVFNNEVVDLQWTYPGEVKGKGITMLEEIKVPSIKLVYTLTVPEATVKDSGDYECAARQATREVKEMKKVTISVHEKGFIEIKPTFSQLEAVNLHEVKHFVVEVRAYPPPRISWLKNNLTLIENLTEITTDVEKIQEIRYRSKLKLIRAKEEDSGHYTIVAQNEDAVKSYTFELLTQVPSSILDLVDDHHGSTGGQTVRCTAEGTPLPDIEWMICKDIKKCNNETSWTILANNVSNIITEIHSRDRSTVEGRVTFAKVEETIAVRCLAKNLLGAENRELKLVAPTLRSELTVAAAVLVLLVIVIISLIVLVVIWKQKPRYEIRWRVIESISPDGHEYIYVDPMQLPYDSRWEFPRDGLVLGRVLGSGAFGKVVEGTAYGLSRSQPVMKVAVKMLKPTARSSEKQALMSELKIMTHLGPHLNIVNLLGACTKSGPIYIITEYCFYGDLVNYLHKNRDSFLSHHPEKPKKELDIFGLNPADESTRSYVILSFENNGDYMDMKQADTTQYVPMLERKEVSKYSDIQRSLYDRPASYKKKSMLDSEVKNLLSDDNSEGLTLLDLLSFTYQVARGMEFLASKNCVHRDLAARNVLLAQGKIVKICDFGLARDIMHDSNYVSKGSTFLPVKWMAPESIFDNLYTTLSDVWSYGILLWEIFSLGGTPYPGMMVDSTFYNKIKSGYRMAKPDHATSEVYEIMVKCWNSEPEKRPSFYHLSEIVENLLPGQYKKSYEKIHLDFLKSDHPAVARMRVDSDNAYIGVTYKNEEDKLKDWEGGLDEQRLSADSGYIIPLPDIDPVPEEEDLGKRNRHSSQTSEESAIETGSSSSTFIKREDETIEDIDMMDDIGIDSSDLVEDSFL
Series [15] concerns the target Protein kinase C (PKC). The experiment in a line: Inhibition of Protein kinase C. It is filed as protein assay. Put shortly: as §1
Series [16] has as its target cAMP-dependent protein kinase (PKA) (Homo sapiens, UniProt P22694+P17612+P22612). The experiment in a line: Inhibition of Protein kinase A (PKA). It is filed as protein assay. Summed up:
as §1

The target of series [17] is Mitogen-activated protein kinase; ERK1/ERK2 (Homo sapiens, UniProt P27361+P28482). The experiment in a line: Inhibition of Extracellular signal-regulated kinase (Erk). Type of series: protein assay. Put shortly: as §1
Series [18] is described as follows: Plasma concentration was determined after 8 hr at a dose 30 mg/kg administered orally to rat-4. The settings on record: po. On the set-up: dose 30 mg/kg, route oral. It is filed as ADME, organism-based. Summed up:
as §2

Series [19] is described as follows: Plasma concentration was determined after 8 hr at a dose 30 mg/kg administered orally to rat-10. Type of series: ADME, organism-based. Details: dose 30 mg/kg, route oral. Conditions: po. Summed up:
as §2

Series [20] is described as follows: pharmacokinetic parameter was evaluated after oral administration of 30 mg/kg to rat. Conditions: in vivo. It is filed as ADME, organism-based. Details: dose 30 mg/kg, route oral. Put shortly:
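Sprague-Dawley rats, n=3, dosed orally at 30 mg/kg. Plasma drug concentrations were followed to derive Tmax (h), Cmax (µg/mL), T1/2 (h) and AUC0-∞ (µg h/mL).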

Series [21] is described as follows: Plasma concentration was determined after 8 hr at a dose 30 mg/kg administered orally to rat-9. The settings on record: po. It is filed as ADME, organism-based. Details: dose 30 mg/kg, route oral. Summed up: as §2
A short description of series [22]: Plasma concentration was determined after 1 hr at a dose 30 mg/kg administered orally to rat-9. It is filed as ADME, organism-based. Details: dose 30 mg/kg, route oral. The settings on record: po. Summed up:
as §2

Series [23] concerns the target Vascular endothelial growth factor receptor 2 (Homo sapiens, UniProt P35968). The experiment in a line: Inhibition of Vascular endothelial growth factor receptor 2 (VEGFR-2) autophosphorylation.
Series [24] in a line: Plasma concentration was determined after 1 hr at a dose 30 mg/kg administered orally to rat-10. It is filed as ADME, organism-based. Details: dose 30 mg/kg, route oral. The settings on record: po. Put shortly: as §2
The target of series [25] is Tyrosine-protein kinase ABL (Homo sapiens, UniProt P00519+P42684). The experiment in a line: Inhibition of Abl tyrosine kinase. Type of series: protein assay. Summed up: as §1
Series [26] can be described thus: Plasma concentration was determined after 1 hr at a dose 30 mg/kg administered orally to rat-7. It is filed as ADME, organism-based. On the set-up: dose 30 mg/kg, route oral. Conditions: po. Summed up:
as §2

A short description of series [27]: Plasma concentration was determined after 1 hr at a dose 30 mg/kg administered orally to rat-8. On the set-up: dose 30 mg/kg, route oral. It is filed as ADME, organism-based. Conditions: po. Put shortly:
as §2

Series [28] has as its target Platelet-derived growth factor receptor (Homo sapiens, UniProt P09619+P16234). The experiment in a line: Concentration required for 50% inhibition against autophosphorylation of Platelet-derived growth factor receptor beta in intact cells using a two site ELISA. Type of series: cell-based.
Series [29] is described as follows: Plasma concentration was determined after 8 hr at a dose 30 mg/kg administered orally to rat-7. It is filed as ADME, organism-based. Details: dose 30 mg/kg, route oral. Conditions: po. Summed up:
as §2

Series [30] in a line: Plasma concentration was determined after 8 hr at a dose 30 mg/kg administered orally to rat-8. Type of series: ADME, organism-based. On the set-up: dose 30 mg/kg, route oral. Conditions: po. Summed up: as §2

Mitogen-activated protein kinase 8, sequence (P45983 whole entry): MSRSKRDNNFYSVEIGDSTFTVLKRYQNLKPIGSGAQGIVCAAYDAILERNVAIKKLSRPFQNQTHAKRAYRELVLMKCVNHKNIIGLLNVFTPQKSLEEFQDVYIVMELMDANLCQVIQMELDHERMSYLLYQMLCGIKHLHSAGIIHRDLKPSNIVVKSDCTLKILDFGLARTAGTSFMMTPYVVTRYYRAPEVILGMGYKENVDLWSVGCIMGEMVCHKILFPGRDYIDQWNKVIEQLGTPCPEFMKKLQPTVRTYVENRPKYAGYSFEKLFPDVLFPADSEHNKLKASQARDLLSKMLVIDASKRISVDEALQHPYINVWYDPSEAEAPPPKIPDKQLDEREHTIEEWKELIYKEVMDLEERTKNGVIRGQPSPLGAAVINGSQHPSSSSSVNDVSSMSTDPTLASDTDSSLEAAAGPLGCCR
Dual specificity mitogen-activated protein kinase kinase 1, sequence (Q02750 whole entry): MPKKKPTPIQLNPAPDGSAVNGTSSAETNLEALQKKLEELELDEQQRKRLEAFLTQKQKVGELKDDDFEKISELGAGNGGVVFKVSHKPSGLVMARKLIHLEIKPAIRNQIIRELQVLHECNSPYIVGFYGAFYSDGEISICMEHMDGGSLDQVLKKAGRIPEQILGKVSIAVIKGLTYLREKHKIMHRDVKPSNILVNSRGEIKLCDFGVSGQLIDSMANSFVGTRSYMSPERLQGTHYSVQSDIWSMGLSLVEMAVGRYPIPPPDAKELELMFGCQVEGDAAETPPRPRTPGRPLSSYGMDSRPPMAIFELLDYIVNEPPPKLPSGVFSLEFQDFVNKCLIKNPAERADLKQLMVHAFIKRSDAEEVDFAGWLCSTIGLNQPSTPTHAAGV
Vascular endothelial growth factor receptor 2, sequence (P35968 whole entry): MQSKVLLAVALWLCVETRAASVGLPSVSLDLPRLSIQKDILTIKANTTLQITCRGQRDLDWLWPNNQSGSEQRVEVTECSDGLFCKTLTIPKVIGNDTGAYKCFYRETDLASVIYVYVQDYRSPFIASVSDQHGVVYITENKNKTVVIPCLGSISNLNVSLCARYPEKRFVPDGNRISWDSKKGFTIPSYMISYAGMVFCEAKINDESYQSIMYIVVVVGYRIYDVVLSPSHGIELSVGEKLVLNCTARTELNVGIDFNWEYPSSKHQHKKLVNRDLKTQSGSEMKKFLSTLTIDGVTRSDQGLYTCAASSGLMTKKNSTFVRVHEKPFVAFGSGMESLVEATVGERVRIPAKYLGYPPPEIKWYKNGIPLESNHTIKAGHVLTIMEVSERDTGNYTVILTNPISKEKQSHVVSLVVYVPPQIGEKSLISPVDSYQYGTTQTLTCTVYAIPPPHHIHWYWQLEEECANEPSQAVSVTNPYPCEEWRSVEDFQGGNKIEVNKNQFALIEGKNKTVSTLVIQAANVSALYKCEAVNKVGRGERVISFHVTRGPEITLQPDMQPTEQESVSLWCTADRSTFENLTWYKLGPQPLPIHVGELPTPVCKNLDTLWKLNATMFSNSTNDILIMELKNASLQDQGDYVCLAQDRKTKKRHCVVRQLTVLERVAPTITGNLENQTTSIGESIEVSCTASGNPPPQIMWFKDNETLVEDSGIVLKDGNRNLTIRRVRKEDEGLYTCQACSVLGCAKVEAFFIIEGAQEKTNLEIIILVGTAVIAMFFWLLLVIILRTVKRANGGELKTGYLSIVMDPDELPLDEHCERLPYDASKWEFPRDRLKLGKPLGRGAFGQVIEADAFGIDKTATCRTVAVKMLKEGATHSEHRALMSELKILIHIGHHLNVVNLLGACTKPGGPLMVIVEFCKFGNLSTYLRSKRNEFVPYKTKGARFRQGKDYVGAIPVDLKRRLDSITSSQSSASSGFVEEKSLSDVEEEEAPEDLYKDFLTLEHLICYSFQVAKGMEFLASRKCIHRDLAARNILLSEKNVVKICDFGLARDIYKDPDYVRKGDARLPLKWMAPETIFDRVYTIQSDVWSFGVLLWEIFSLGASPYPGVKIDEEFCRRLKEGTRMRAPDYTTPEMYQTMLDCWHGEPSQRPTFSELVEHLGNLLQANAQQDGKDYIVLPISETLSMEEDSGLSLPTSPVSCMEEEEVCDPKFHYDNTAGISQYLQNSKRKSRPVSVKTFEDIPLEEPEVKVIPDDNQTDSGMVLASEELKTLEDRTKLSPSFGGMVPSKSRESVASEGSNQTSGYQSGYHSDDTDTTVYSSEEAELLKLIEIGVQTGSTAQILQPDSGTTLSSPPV

For `COc1cc2ncnc(N3CCN(/C(S)=N\Cc4ccccc4)CC3)c2cc1OC`, the pIC50 in series [1], in series [3], in series [4], in [5], in series [7] and in series [8] was below 4.52 in each case. Besides, the negative logarithm of the IC50 (pIC50) in [9] is below 4.52; in [11], below 4.52; in series [14] it was 6.62. For the same molecule, the concentration at 8 h in [2] was found to be 1600 ng/mL; in series [18], 900 ng/mL. Also, the concentration at 1 h in series [6] stood at 8100 ng/mL; in series [13] it was 5400 ng/mL. In addition, the IC50 in series [10] was above 30 uM l-1; in [12], above 200 uM l-1; in [15], above 30 uM l-1; in [16] it was above 30 uM l-1; in series [17] it was above 30 uM l-1.
In the case of `COc1cc2ncnc(N3CCN(/C(S)=N\Cc4ccc5c(c4)OCO5)CC3)c2cc1OC`, the concentration at 8 h is 3600 ng/mL in series [19] and 2400 ng/mL in [21]. The pIC50 in [4] is below 4.52; in series [5], below 4.52; in series [7], 4.83; in [8] it was below 4.52; in series [9] it was below 4.52; in series [11], below 4.52. The same molecule gave a pIC50 in series [23] of 4.76. For the same molecule, the AUC in [20] is 89900 ng·h/mL. This molecule displayed a Cmax in series [20] of 14500 ng/mL. In addition, the Tmax in series [20] was 3.33 h. The same molecule showed a half-life in series [20] of 3.92 h. For the same molecule, the figures for the concentration at 1 h in series [22] and in series [24] were 5100 ng/mL and 5900 ng/mL, respectively. Besides, the IC50 was above 30 uM l-1 in series [10]; 160 uM l-1 in series [12]; above 30 uM l-1 in series [15]; above 30 uM l-1 in [16]; above 30 uM l-1 in series [25]; above 30 uM l-1 in series [17].
Regarding `COc1ccc(CNC(=S)N2CCN(c3ncnc4cc(OC)c(OC)cc34)CC2)cc1`, the concentration at 1 h is 2300 ng/mL in series [26] and 2500 ng/mL in series [27]. This molecule also gave a negative-log IC50 (pIC50) in series [28] of 7.00. Further, the results for the concentration at 8 h in series [29] and in series [30] were 400 ng/mL and 500 ng/mL, respectively.

The pIC50 is the IC50 on a negative log10 scale, so that one unit is a factor of ten. Higher therefore signals a small IC50. In general, AUC refers to the area under the concentration-time curve, a measure of exposure. The low end stands for low exposure, the high end for high exposure. Usually Cmax stands for the highest concentration seen after dosing. In general, Tmax refers to the time at which the peak concentration occurs. By half-life is commonly meant how long it takes for the measured level to halve. Higher therefore signals slow decline.
